# FLuc inhib CS: inhibits firefly luciferase, flagging false hits in luciferase inhibition screens. inhibition, % at 10 µM. ATPLite firefly luciferase biochemical luminescence, 10 min. hit rate 1.5% among 200,000. P08659;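 active = inhibition above about 50% when tested at 10 µM, limit read from the data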
# Target sequence (P08659 whole entry, looked up): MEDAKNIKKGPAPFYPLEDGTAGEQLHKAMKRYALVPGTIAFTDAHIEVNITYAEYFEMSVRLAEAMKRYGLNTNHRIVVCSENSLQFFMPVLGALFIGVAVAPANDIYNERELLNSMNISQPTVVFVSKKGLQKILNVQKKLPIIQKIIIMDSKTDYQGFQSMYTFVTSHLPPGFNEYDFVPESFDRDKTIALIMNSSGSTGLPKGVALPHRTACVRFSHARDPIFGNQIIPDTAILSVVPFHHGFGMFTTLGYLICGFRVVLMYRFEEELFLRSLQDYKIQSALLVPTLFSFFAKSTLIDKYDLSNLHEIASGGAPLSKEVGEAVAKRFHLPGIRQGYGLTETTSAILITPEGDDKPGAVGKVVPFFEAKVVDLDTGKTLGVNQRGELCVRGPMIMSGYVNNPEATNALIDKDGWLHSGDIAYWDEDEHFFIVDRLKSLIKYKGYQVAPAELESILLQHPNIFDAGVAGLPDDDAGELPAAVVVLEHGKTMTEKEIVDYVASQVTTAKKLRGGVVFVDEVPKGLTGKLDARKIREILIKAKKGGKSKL
# FLuc act counter: affects firefly luciferase, flagging false hits in luciferase stimulation screens; AID 1027; 200,000 tested, under 10 active; activation factor at 10 µM; ATPlite luciferase biochemical, luminescence, 10 min; 0 = ATP-free wells, 1 = DMSO control;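 active = luciferase activation factor, scaled between plate controls, of at least 2 with compound at 10 µM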
#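 Assay system: Luciferase/luciferin reagent mix; Medium: PBS as buffer for the ATP substrate; Dosing: test compounds dosed from 2 mM stocks in 100% DMSO; Times: 10 min, room temperature; Signal: luminescence from luciferase reaction; Read-out: luciferase activation; Controls: No-ATP low control, compound-free enzyme-plus-ATP high control.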
# DTT redox prof: compounds producing H2O2 with reducing agent – biochemical, NIH compound library profiling, artefact control for MLSCN library redox annotation, primary screen; activation, % at 10 µM; hit rate 0.03% among 200,000; DTT-dependent redox cycling H2O2, phenol red/HRP absorbance; 100% = 100 µM peroxide control, 0% = buffer;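 active = activation of at least 50% relative to the plate's high and low controls in the primary single-dose screen; inactive = activation below 50%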;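 also: compound incubated with DTT at 0.8 mM final as the reducing agent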
# ABCG2 block: blocks JC-1 efflux by human ABCG2 transporter. Q9UNQ0. IgMXP3 cells, flow cytometry. inhibition, % at 6.6 µM. hit rate 0.1% among 190,000. AID 1325;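 active = inhibition above 80%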;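 also: 0% = DMSO and 100% = nicardipine control wells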
#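 Incubation: cells with compound and JC-1, 10 min at 25 °C, rotating, no wash / Test system: IgMXP3 (ABCG2) plus far-red-tagged CCRF-Adr (ABCB1) cells / Compound dosing: one concentration, 6.6 µM final / Also added: JC-1 fluorescent substrate / Evaluation: efflux inhibition in percent versus controls / Detection: flow cytometry, 530 nm JC-1 signal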
# Measles CPE: protection of cells from measles virus | Measles virus-infected cells, CPE protection, absorbance | protection (pct of control), % at 4 µM | hit rate 1.5% among 140,000; in the data active = protection mostly above about 24%, no sharp cut-off; inactive = mostly below about 26%
# ABCB1 block: human ABCB1 inhibition, ABCG2 as counter-screen | AID 1326 | hit rate 0.067% among 190,000 | CCRF-Adr cells, JC-1 efflux, flow cytometry | inhibition, % at 6.6 µM | P08183; in the data active = inhibition above about 40%;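 also: 0% = vehicle and 100% = reference inhibitor; higher value means more JC-1 retained so stronger ABCB1 efflux block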
# An asterisk follows results filed as active; / = not tested or not shown. Sampled rows, rich in hits. Any-hit rate of the full collection: about 2.7%.
SMILES,FLuc inhib CS,FLuc act counter,DTT redox prof,ABCG2 block,Measles CPE,ABCB1 block
Cc1ccc(-n2[nH]c(=O)c(-c3ccccn3)c2C)cc1,79.1*,0.2,-1.2,3.0,/,0.5
CCOc1ccc(NS(=O)(=O)c2ccc(NC(=O)C3CCCO3)cc2)cc1 (configuration not stated),-6.3,1.1,0.2,0.7,5.1,0.3
Cc1ccc(C(=O)/C=C/Nc2cccc(O)c2)cc1,95.7*,0,1.6,1.8,4.3,0.4
COc1ccc(CCNC(=O)COc2ccc(C)nc2[N+](=O)[O-])cc1OC,-3.1,1,-0.8,2.9,/,0.1
COc1cccc(C(=O)CSc2nnc(CNc3nc(-c4ccccc4)cs3)n2C)c1,-6.3,1.1,-3.8,-6.3,52.5*,-5.8
CCn1c(COc2ccc(C)cc2)nnc1SCC(=O)Nc1cc(OC)ccc1OC,-9.3,1.1,1.2,6.3,49.1*,2.3
COC(=O)C1=C(O)CSC1=Nc1ccccc1,-1.3,1,0.2,9.7,23.5,0.0
CCC(C)NC(=O)COC(=O)c1ccccc1OCC(=O)Nc1ccc(Br)cc1 (configuration not stated),-4.3,1,-0.6,21.3,19.4,0.6
O=C(CC1CCCCC1)Nc1ccc(-c2ccc3nncn3n2)cc1,-5.2,1.1,0.4,6.9,/,0.2
CCN(CCNC(=O)C1CCCN(S(=O)(=O)CC)C1)c1ccccc1 (configuration not stated),4.4,1,-0.1,1.5,4.8,0.4
CC(=O)c1ccc(NC(=S)N2CCCCCC2)cc1,9.0,0.9,-0.3,12.7,/,0.7
Cn1nc(C(=O)Nc2ccc3c(c2)OCCO3)cc1C(=O)O,64.8*,0.4,-1.5,1.7,/,0.2
O=C(/C=C/Nc1ccc(F)cc1)c1ccco1,91.6*,0.1,1.9,47.8,13.4,0.8
C=CCn1c(C)cc(C(=O)COC(=O)C2CC(=O)N(Cc3ccccc3)C2)c1C (configuration not stated),3.8,1,-3.3,0.1,17.7,0.0
CCOC(=O)C1C(=O)NC(c2ccccc2)=NC1c1ccc(Br)cc1 (configuration not stated),-2.8,1,-0.2,1.4,/,-0.3
OCCN(/C=N/c1nc(-c2ccc(Br)cc2)cs1)CCO,-0.6,1,0.7,0.1,32.2*,0.0
Cc1ccc(NC(=O)C2CCCN(S(=O)(=O)c3cnc[nH]3)C2)c(Br)c1 (configuration not stated),-1.9,1,0.0,1.5,29.4*,0.5
CC1CN/C(=C\C(=O)c2ccc(Cl)cc2)C(=O)N1 (configuration not stated),51.3*,0.5,3.3,4.1,9.5,0.3
Cc1ccc(-c2ccc(/C=N\NC(=O)c3cc4c(ccc5ccccc54)o3)o2)cc1[N+](=O)[O-],-0.1,1,-3.8,-0.6,51.0*,-0.7
Cc1cc(NC(=O)CCCn2cc([N+](=O)[O-])cn2)n(Cc2ccc(F)cc2)n1,-9.2,1.1,-0.1,13.2,/,1.0
CCOC(=O)Cc1csc(NC(=O)/C=C/c2ccc(OC)cc2)n1,76.4*,0.2,-0.8,4.9,/,-0.2
C=CCNc1nc(N2CCCCC2)c(C#N)c2c1CN(Cc1ccccc1)CC2,-2.4,1,-1.2,17.4,61.4*,2.1
O=C(Cn1ccc(C(F)(F)F)n1)N/N=C/c1ccc(N2CCOCC2)cc1,-4.6,1,0.6,8.8,/,0.7
Nc1c(Cl)ncnc1N/N=C/c1ccc2ccccc2n1,72.0*,0.3,0.0,6.2,11.8,0.6
C=CCn1c(CCCNC(=O)c2ccccc2OC)nc2ccccc21,-5.8,1.1,-0.1,4.6,/,1.4
SMILES,FLuc inhib CS,FLuc act counter,DTT redox prof,ABCG2 block,Measles CPE,ABCB1 block
Clc1ccc(SCc2nc3ccccc3[nH]2)cc1,19.0,0.8,-7.8,12.9,10.0,1.0
Cc1oc(-c2ccccc2F)nc1CSCC(=O)NCc1ccc2c(c1)OCO2,0.2,1,0.2,2.2,0.1,0.7
N#C/C(=C\c1ccccc1)C(=O)OCC(=O)N1CCCC1,-10.2,1.1,-1.4,1.3,/,0.5
CC1CCCN(C(=S)Nc2ccc(F)cc2)C1 (configuration not stated),-0.6,1,-0.4,4.4,/,0.9
Cc1cc(/C=N/n2cnnc2)c(C)n1-c1ccc(OCc2ccc(Cl)cc2)cc1,5.0,0.9,0.0,0.4,47.7*,0.3
O=C(CN1CCCCCC1)Nc1ccc(Oc2ccccc2)cc1,-1.6,1,1.1,0.2,/,0.1
COC(=O)c1sc(NC(=O)c2cccc([N+](=O)[O-])c2)c(C(N)=O)c1C,-4.5,1,-0.1,34.4,17.2,1.9
Cc1ccc(C)n1-c1ccc(NC(=O)c2ccccc2)cc1,32.1,0.7,0.8,-3.1,4.3,-0.4
CC(C)=CC(=O)Nc1nnc(C)s1,2.9,1,0.4,2.9,37.8*,0.6
Cn1c(=O)n(C)c2cc([N+](=O)[O-])c(N3CCN(S(=O)(=O)c4ccc5ccccc5c4)CC3)cc21,-9.4,1.1,-0.2,1.9,32.8*,1.4
CCOc1ccc(OCC(=O)Nc2nccs2)cc1,83.2*,0.2,0.2,2.2,/,0.6
CCOc1ccc2nc(/N=C/c3c(C)[nH]n(-c4ccccc4)c3=O)sc2c1,43.3,0.6,0.1,1.5,51.0,0.3
CCCCn1c(SCC(=O)Nc2cc(C)on2)nnc1-c1ccco1,-9.8,1.1,0.2,4.4,1.9,1.1
COc1cc(NC(=S)N2CCN(c3ccccn3)CC2)cc(OC)c1,1.0,1,0.0,10.7,30.7*,0.1
CS(=O)(=O)N1CCc2cc(-c3csc(NC(=O)Cc4ccccc4)n3)ccc21,-3.7,1,-0.5,10.1,117.7*,0.4
O=C(O)COc1ccc(/C=N/Nc2nc(Nc3ccccc3)nc(N3CCCCC3)n2)cc1,54.9*,0.5,0.2,-9.2,/,-2.8
O=C(CSc1n[nH]c(-c2cccs2)n1)NCc1ccc2c(c1)OCO2,0.1,1,-0.2,4.0,11.8*,0.8
CCCn1c(C)cc(C(=O)COC(=O)c2ccc[nH]c2=O)c1C,65.3*,0.3,-0.2,1.0,8.8,0.3
CN(C)c1ccc(C(=S)Nc2ccccc2)cc1,55.8*,0.4,0.0,-3.7,6.8,-0.6
O=C(OCC(=O)N1CCCc2ccccc21)c1cccnc1Cl,-4.7,1,0.3,0.1,38.6*,-0.2
COc1cccc(N=c2oc3ccccc3cc2-c2nc3ccccc3[nH]2)c1,25.1,0.7,0.6,7.3,12.2,1.1
Cc1cccc(-n2cc(C(=O)O)c(=O)cc2C)c1,0.0,1,-0.6,2.2,/,1.1
O=C(CN1CCCc2ccccc21)NCCc1ccc(F)cc1,-3.6,1,0.2,1.8,/,0.1
Cc1csc(=N)n1CC(=O)N1CCc2ccccc21,-2.4,1,-2.2,5.9,26.4*,1.0
Cc1ccc(NC(=O)c2sc3ccccc3c2Cl)nc1,79.5*,0.2,1.7,27.6,2.5,0.5
